Activity calls are given as the source filed them. The rule behind the calls is not given here.
Legend:
Homo sapiens [1] = species on record: Homo sapiens; test: Inhibition of deubiquitinase in HEK293T cells expressing N-terminal HA-tagged ubiquitin assessed as stabilization of HMW-Ub proteins by measuring half life at 500 uM after 2 hrs by Western blot analysis; assay type: cell-based
[2] = Inhibition of deubiquitinase in HEK293T cells expressing N-terminal HA-tagged ubiquitin assessed as stabilization of HMW-Ub proteins after 2 hrs by Western blot analysis; assay type: cell-based, Homo sapiens
[3] = Inhibition of deubiquitinase in COS1 cells expressing N-terminal HA-tagged ubiquitin assessed as stabilization of HMW-Ub proteins by Western blot analysis; assay type: cell-based, Chlorocebus aethiops
In short: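 HMW-Ub decomposition followed in lysates of Cos-1 cells expressing HA-Ub; EC50 from inhibition of HMW-Ub loss; mean ± s.e.m. of at least 3 independent experiments.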

[4] = biological target: Sentrin-specific protease 6 (Homo sapiens) (UniProt Q9GZR1); test: Inhibition of recombinant His6-tagged SENP6 catalytic domain (628 to 1112 residues) (unknown origin) at 1 to 25 uM using SUMO2-modified RanGap1 as substrate preincubated for 30 mins followed by substrate addition and measured after 10 mins by Western blot analysis
In short: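 His6-SENP6 catalytic domain (aa 628-1112, 200 nM) treated with inhibitor 30 min at room temperature; SUMOylated His6-RanGap1 (aa 418-588, 3 μM) then added for 10 min at 37 °C; quenched in Laemmli buffer, SDS-PAGE, anti-His6 immunoblot.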

[5] = biological target: Ubiquitin carboxyl-terminal hydrolase 7 (Homo sapiens) (UniProt Q93009); test: Inhibition of recombinant His6-tagged USP7 catalytic domain (unknown origin) assessed as association constant using Ub-AMC as substrate by fluorescence assay
[6] = Inhibition of deubiquitinase in HEK293T cells assessed as stabilization of K48-linked HMW-Ub protein by Western blot analysis; assay type: cell-based, Homo sapiens
K562 = test: Inhibition of deubiquitinase in human K562 cells assessed as accumulation of K48-linked HMW-Ub protein at 50 uM measured after 2 hrs by Western blot analysis; assay type: cell-based
In short: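 K562 cells exposed to compound at 50 μM for 2 h; K48-linked ubiquitin accumulation read by immunoblotting.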

[7] = biological target: Ubiquitin carboxyl-terminal hydrolase 9X (Homo sapiens) (UniProt Q93008); test: Inhibition of recombinant His6-tagged USP9x catalytic domain (unknown origin) assessed as association constant using Ub-AMC as substrate by fluorescence assay
Papain (Carica papaya) = biological target: T1, Papain (Carica papaya) (UniProt P00784); test: Inhibition of papaya papain at 100 uM using Z-Arg-AMC as substrate preincubated for 30 mins followed by substrate addition by fluorescence assay
T1 sequence (whole entry): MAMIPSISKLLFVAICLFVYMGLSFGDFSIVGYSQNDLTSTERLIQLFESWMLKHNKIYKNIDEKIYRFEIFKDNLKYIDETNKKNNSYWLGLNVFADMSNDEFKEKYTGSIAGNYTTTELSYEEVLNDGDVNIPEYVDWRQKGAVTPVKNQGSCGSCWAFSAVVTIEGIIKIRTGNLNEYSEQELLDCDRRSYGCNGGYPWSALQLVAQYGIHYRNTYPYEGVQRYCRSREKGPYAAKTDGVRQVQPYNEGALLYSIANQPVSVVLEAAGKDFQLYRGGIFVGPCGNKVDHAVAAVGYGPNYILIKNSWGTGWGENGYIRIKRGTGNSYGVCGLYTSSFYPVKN
In short: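 Enzyme (papain or ficin) preincubated 30 min with inhibitor at 100 μM, then Z-Arg-AMC substrate added at 300 μM; AMC release followed.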

[8] = biological target: Ubiquitin carboxyl-terminal hydrolase 9X (Homo sapiens) (UniProt Q93008); test: Inhibition of USP9x in human K562 cells assessed as decrease in Bcr-Abl expression at 50 uM measured after 2 hrs by Western blot analysis; assay type: cell-based
In short: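 K562 cells treated with 50 μM compound for 2 h. Lysates were sonicated in SDS, and Bcr-Abl was immunoblotted with anti-Abl antibody.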

Ficin (Ficus carica) = test: Inhibition of fig ficin at 100 uM using Z-Arg-AMC as substrate preincubated for 30 mins followed by substrate addition by fluorescence assay
[9] = biological target: 26S proteasome (Homo sapiens) (UniProt Q99460+P49721+P20618+P28074+P28062+P28065+P28072+O00487+P25786+P25787+P25788+P25789+P28066+P60900+O14818+Q8TAA3+P40306+A5LHX3+P49720+P28070+Q99436+Q16186+P35998+P62191+P43686+P62333+P17980+P62195+Q13200+O43242+O00232+O00231+Q15008+P51665+Q9UNM6+P55036+P48556+P60896); test: Inhibition of 26S proteasome in HEK293T cells expressing GFP-fused Ub G76V mutant assessed as increase in GFP fluorescence; assay type: cell-based
In short: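 HEK 293T cells expressing G76V Ub-GFP, a fusion uncleavable by DUBs that reports ubiquitin-proteasome flux, treated with compound. GFP fluorescence was the read-out, with bortezomib as proteasome-inhibitor reference.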

Homo sapiens [10] = species on record: Homo sapiens; test: Inhibition of deubiquitinase in HEK293T cells expressing N-terminal HA-tagged ubiquitin assessed as stabilization of HMW-Ub proteins at 100 uM after 2 hrs by Western blot analysis; assay type: cell-based
MCF7 = test: Cytotoxicity against human MCF7 cells assessed as decrease in cell viability treated every 24 hrs measured after 72 hrs by alamar blue assay; assay type: functional, cell-based
In short: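 MCF7 or B16/F10 cells dosed with compound every 24 h. Viable cells were quantified with Alamar Blue after 72 h.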

[11] = biological target: Ubiquitin carboxyl-terminal hydrolase 9X (Homo sapiens) (UniProt Q93008); test: Inhibition of recombinant human N-terminal His6-tagged USP9x assessed as association constant using Cy5-UbVME as substrate preincubated for 15 mins followed by substrate addition and measured after 7 mins by fluorescence assay
Homo sapiens [12] = species on record: Homo sapiens; test: Inhibition of deubiquitinase in HEK293T cells expressing N-terminal HA-tagged ubiquitin assessed as stabilization of HMW-Ub proteins at 25 uM after 2 hrs by Western blot analysis; assay type: cell-based
Homo sapiens [13] = species on record: Homo sapiens; test: Inhibition of deubiquitinase in HEK293T cells expressing N-terminal HA-tagged ubiquitin assessed as stabilization of HMW-Ub proteins at 30 uM after 2 hrs by Western blot analysis; assay type: cell-based
In short: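 Lysate of HEK 293T cells expressing HA-ubiquitin, incubated with inhibitor or DMSO vehicle at 37 °C for up to 2 h. Reactions quenched with reducing Laemmli buffer. Remaining high-molecular-weight ubiquitinated proteins assessed by SDS-PAGE and anti-HA immunoblot, relative to DMSO control at time 0. Duplicate runs.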

Homo sapiens [14] = species on record: Homo sapiens; test: Inhibition of deubiquitinase in HEK293T cells expressing N-terminal HA-tagged ubiquitin assessed as stabilization of HMW-Ub proteins by measuring half life at 250 uM after 2 hrs by Western blot analysis; assay type: cell-based
Homo sapiens [15] = species on record: Homo sapiens; test: Inhibition of deubiquitinase in HEK293T cells expressing N-terminal HA-tagged ubiquitin assessed as stabilization of HMW-Ub proteins at 1 uM after 2 hrs by Western blot analysis; assay type: cell-based

Ubiquitin carboxyl-terminal hydrolase 9X (Homo sapiens), sequence (Q93008 whole entry, the tested form may be a part): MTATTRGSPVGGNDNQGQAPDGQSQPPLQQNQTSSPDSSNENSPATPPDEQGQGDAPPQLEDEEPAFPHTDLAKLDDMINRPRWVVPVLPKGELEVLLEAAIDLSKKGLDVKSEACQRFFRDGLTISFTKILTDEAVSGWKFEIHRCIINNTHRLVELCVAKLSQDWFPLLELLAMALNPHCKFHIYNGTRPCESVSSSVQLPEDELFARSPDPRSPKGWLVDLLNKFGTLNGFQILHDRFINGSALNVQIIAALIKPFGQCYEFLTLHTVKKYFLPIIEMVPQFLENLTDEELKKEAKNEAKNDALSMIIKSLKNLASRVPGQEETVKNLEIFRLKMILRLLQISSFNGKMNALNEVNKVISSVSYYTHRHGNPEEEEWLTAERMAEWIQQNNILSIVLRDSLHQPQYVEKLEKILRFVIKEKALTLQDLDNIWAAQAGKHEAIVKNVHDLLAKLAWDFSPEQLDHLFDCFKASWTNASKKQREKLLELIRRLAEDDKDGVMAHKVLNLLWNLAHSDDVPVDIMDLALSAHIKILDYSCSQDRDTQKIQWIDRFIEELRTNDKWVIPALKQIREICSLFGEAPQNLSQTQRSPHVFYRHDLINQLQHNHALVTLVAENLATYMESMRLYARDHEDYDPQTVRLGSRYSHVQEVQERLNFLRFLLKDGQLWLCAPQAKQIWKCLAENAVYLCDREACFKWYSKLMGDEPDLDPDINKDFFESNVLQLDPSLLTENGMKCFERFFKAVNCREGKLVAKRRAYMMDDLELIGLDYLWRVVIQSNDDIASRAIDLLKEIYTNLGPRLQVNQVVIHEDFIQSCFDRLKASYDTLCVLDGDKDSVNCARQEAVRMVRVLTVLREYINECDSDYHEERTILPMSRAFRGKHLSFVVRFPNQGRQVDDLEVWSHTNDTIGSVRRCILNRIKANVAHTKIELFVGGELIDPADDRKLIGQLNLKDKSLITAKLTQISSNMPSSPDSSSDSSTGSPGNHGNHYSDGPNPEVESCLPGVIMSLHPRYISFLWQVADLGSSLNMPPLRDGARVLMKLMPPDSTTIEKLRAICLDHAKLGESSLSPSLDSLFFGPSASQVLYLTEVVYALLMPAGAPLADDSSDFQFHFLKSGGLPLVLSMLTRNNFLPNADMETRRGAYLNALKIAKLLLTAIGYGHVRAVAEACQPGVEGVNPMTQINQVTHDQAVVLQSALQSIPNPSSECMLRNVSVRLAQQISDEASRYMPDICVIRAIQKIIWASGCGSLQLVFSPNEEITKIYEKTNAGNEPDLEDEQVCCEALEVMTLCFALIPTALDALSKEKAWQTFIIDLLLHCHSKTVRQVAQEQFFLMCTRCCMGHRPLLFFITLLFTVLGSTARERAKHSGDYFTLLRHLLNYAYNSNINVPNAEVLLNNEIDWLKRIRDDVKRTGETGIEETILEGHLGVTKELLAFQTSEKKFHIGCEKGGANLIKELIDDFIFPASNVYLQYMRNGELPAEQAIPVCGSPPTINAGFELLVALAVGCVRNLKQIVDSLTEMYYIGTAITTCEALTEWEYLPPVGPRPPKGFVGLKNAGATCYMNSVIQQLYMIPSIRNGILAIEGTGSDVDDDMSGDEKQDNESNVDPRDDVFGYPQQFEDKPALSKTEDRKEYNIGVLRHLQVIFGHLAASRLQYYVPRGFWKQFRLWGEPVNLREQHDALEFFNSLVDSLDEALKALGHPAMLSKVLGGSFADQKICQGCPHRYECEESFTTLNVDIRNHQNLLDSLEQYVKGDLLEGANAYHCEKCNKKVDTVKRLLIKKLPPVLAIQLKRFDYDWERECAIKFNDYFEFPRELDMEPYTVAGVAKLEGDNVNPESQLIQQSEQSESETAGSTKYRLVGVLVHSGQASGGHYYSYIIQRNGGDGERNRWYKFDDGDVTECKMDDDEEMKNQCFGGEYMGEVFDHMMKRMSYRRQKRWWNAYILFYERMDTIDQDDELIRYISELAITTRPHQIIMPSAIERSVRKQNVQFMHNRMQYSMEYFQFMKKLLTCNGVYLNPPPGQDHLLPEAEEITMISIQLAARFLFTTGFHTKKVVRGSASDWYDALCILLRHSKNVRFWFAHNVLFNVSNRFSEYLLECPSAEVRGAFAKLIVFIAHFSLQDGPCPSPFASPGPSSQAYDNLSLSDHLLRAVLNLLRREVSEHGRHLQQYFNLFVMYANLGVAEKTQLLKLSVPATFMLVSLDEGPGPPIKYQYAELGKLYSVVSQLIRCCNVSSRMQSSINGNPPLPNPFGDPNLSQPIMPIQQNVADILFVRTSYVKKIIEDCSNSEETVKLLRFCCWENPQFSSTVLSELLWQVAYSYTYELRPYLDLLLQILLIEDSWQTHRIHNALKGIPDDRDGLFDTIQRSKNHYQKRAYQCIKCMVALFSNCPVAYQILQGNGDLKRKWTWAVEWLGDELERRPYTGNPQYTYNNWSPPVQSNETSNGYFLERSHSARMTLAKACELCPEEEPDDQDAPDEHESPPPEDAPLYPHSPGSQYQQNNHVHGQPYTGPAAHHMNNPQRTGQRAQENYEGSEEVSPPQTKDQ
Ubiquitin carboxyl-terminal hydrolase 7 (Homo sapiens), sequence (Q93009 whole entry, looked up, the tested form may be a part): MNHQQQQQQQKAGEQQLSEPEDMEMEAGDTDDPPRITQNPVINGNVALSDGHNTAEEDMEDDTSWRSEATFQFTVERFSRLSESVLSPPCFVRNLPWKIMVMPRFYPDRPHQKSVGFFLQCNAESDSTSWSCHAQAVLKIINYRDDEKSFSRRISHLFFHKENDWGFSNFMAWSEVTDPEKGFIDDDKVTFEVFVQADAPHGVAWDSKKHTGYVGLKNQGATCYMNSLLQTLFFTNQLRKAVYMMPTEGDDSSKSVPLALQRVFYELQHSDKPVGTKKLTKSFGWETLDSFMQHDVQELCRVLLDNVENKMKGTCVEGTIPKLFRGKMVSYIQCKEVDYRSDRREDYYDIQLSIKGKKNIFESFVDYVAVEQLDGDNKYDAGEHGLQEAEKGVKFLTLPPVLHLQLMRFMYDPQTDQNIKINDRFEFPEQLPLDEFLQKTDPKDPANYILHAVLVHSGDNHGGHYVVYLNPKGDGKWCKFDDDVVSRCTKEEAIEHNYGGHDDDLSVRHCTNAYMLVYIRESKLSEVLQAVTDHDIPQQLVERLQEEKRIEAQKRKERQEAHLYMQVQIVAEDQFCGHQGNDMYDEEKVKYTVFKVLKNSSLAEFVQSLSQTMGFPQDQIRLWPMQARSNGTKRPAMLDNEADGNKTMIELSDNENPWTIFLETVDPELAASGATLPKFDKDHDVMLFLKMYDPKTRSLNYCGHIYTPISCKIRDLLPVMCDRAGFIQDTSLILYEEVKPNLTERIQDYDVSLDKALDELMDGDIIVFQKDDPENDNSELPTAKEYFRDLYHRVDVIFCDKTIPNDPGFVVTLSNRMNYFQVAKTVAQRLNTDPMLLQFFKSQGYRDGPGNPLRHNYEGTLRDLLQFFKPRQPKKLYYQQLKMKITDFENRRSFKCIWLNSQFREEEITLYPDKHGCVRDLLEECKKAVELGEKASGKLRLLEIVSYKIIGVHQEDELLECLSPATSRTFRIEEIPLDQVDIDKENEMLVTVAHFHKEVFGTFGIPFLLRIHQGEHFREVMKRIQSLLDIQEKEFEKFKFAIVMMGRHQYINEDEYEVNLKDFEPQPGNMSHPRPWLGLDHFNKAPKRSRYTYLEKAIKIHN
Sentrin-specific protease 6 (Homo sapiens), sequence (Q9GZR1 whole entry, the tested form may be a part): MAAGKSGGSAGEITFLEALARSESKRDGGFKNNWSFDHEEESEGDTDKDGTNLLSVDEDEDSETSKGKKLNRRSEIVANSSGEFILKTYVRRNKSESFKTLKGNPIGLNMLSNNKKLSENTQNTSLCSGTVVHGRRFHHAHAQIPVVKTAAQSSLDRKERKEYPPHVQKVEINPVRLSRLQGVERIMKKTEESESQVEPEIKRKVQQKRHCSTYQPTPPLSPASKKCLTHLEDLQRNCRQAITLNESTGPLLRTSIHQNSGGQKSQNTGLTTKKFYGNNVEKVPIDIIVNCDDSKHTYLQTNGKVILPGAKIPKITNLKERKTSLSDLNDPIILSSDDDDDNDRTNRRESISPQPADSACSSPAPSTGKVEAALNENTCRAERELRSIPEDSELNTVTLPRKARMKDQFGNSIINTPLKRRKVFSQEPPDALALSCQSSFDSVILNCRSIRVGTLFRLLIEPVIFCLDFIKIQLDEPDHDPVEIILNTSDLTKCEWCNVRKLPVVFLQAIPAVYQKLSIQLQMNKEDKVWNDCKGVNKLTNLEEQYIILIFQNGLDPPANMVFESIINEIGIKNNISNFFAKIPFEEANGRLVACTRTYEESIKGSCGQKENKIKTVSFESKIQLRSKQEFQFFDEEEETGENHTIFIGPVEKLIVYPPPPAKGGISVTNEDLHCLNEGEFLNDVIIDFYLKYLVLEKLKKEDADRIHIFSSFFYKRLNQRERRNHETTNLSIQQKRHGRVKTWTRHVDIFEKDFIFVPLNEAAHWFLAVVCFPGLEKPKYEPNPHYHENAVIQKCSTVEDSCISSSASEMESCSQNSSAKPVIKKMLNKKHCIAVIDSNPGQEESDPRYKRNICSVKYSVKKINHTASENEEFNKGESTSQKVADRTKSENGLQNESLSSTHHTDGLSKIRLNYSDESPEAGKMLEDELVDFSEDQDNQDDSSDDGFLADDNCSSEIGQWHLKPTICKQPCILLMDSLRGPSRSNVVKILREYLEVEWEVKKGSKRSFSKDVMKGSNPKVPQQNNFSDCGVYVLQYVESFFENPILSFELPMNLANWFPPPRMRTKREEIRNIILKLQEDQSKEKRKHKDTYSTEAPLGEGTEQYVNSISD

## NCc1ccc(OC(=O)Oc2ccccc2)cc1
Homo sapiens [1]
  T1/2: > 0.5 h
[2]
  EC50: 210 µM
[3]
  EC50: 250 µM

## NCc1ccc(NC(=O)Oc2ccccc2)cc1
[2]
  EC50: > 150 µM

## O=C(Oc1ccccc1)Oc1ccc(CNCc2ccc(Cl)cc2)cc1
[2]
  EC50: 300 µM

## CC(C)(C)OC(=O)NCc1ccc(OC(=O)Oc2ccccc2)cc1
[2]
  EC50: > 150 µM

## NCc1ccc(OC(=O)Oc2ccc(Br)cc2)cc1
[4]
  inhibition: inactive
[5]
  K: 8 M⁻¹ s⁻¹
[6]
  EC50: < 50 µM
K562
  inhibition: Active
[7]
  K: 6 M⁻¹ s⁻¹
Papain (Carica papaya)
  inhibition: inactive
[8]
  inhibition: Active
[2]
  EC50: 30 µM
Ficin (Ficus carica)
  inhibition: inactive
[3]
  EC50: 40 µM
[9]
  inhibition: inactive

## NCc1ccc(OC(=O)Oc2ccccc2Cl)cc1
[2]
  EC50: 60 µM

## CC(C)CNCc1ccc(OC(=O)Oc2ccc3ccccc3c2)cc1
[2]
  EC50: 70 µM

## O=C1/C(=C/c2ccc([N+](=O)[O-])cc2)CS(=O)(=O)C/C1=C\c1ccc([N+](=O)[O-])cc1
Homo sapiens [10]
  inhibition: Active

## NCc1ccc(O)cc1
MCF7
  Activity: inactive

## S=C=NCCc1ccccc1
[11]
  K: 150 M⁻¹ s⁻¹

## Cc1ccc(/C=C2\CNC/C(=C\c3ccc(C)cc3)C2=O)cc1
Homo sapiens [12]
  inhibition: Active

## Cc1ccc(OC(=O)Oc2ccc(CN)cc2)cc1
[2]
  EC50: 250 µM

## NCc1ccc(OC(=O)Oc2cccc3ccccc23)cc1
[5]
  K: inactive
[6]
  EC50: < 50 µM
K562
  inhibition: Active
[7]
  K: 17 M⁻¹ s⁻¹
Papain (Carica papaya)
  inhibition: inactive
[8]
  inhibition: Active
[2]
  EC50: 40 µM
Ficin (Ficus carica)
  inhibition: inactive
[9]
  inhibition: inactive

## CC(C)COC(=O)Oc1ccc(CN)cc1
[2]
  EC50: > 500 µM

## Oc1ccc2ccccc2c1
MCF7
  Activity: inactive

## CC(C)(C)OC(=O)NCc1ccc(OC(=O)Oc2ccc3ccccc3c2)cc1
[2]
  EC50: > 150 µM

## NCc1ccc(OC(=O)Cc2ccccc2)cc1
[2]
  EC50: > 150 µM

## C=CC(=O)N1C/C(=C\c2ccc([N+](=O)[O-])cc2)C(=O)/C(=C/c2ccc([N+](=O)[O-])cc2)C1
[7]
  K: 140 M⁻¹ s⁻¹

## NCc1ccc(CC(=O)Oc2ccccc2)cc1
[2]
  EC50: > 150 µM

## Cc1cc(C(=O)CN2CCCC2)c(C)n1-c1ccc(F)cc1
Homo sapiens [13]
  inhibition: Active

## Cc1ccc(OC(=O)Oc2cccc(C)c2)cc1
[2]
  EC50: > 150 µM

## COc1ccc(OC(=O)Oc2cccc(OC)c2)cc1
[2]
  EC50: > 150 µM

## NCc1ccc(OC(=O)Oc2ccc(F)cc2)cc1
[2]
  EC50: 300 µM

## O=C(Oc1ccccc1)Oc1ccccc1
[2]
  EC50: > 150 µM

## CCC[C@H](NC(=O)/C(C#N)=C/c1cccc(Br)n1)c1ccccc1
[5]
  K: 66 M⁻¹ s⁻¹
[7]
  K: 50 M⁻¹ s⁻¹

## CC(C)(C)CNCc1ccc(OC(=O)Oc2ccc3ccccc3c2)cc1
[5]
  K: 21 M⁻¹ s⁻¹
[7]
  K: inactive
[2]
  EC50: 30 µM

## NCc1ccc(OC(=O)Nc2ccccc2)cc1
[2]
  EC50: > 150 µM

## NCc1ccc(OC(=O)Oc2ccc(Cl)cc2)cc1
[4]
  inhibition: inactive
[5]
  K: 13 M⁻¹ s⁻¹
[6]
  EC50: < 50 µM
Homo sapiens [14]
  T1/2: > 6 h
K562
  inhibition: Active
[7]
  K: 18 M⁻¹ s⁻¹
Papain (Carica papaya)
  inhibition: inactive
[8]
  inhibition: Active
[2]
  EC50: 30 µM
Ficin (Ficus carica)
  inhibition: inactive
[3]
  EC50: 50 µM
[9]
  inhibition: inactive

## CC(C)(C)OC(=O)NCc1ccc(OC(=O)Oc2ccc(Cl)cc2)cc1
[2]
  EC50: > 150 µM

## COc1ccc(OC(=O)Oc2ccc(CN)cc2)cc1
[2]
  EC50: 260 µM

## CC(C)C[C@H](NC(=O)[C@H](Cc1ccccc1)NC(=O)c1cnccn1)B(O)O
Homo sapiens [15]
  inhibition: inactive

## N#CSc1cc(SC#N)c(N)nc1N
[7]
  K: 90 M⁻¹ s⁻¹
